Measured values gathered from unrelated publications.
Each line is one published result; the experiments were not run side by side.
CDK2 with cyclin E: Cyclin-dependent kinase 2, with cyclin E (CDK2, Homo sapiens, UniProt P24941)
CDK2 with cyclin A: Cyclin-dependent kinase 2, with cyclin A (CDK2, Homo sapiens, UniProt P24941)
CDK2: Cyclin-dependent kinase 2 (CDK2, Homo sapiens, UniProt P24941)

Compound	target	read-out	action	technique	concentration	endpoint	value
O=C(Nc1cccnn1)N1CCN([C@@H]2CCOc3cc(C(F)(F)F)ccc32)CC1	CDK2 with cyclin E	cell-free assay	inhibitor	–	20 µM	inhibition	3%
Cn1cc(-c2cccc(N3CCc4c(sc5c4CC(C)(C)C5)C3=O)c2CO)cc(Nc2ccncn2)c1=O	CDK2 with cyclin A	enzyme activity	inhibitor	–	1 µM	inhibition	-4%
COc1ncccc1-c1cnn2ccc(N3CCN(C(=O)OC(C)C)CC3)nc12	CDK2	binding	–	competition with immobilised ligand	1 µM	remaining binding	99%
N#CC1(c2ccccn2)CCN(Cc2cc(C(=O)O)c(=O)n3ccccc23)CC1	CDK2	cell-free assay	–	competition with immobilised ligand	1 µM	remaining binding	100%
Cn1cc(-c2cc(F)cc(N3CCn4c(cc5c4CCCC5)C3=O)c2CO)cc(Nc2ccc(N3CCN(C4COC4)CC3)cn2)c1=O	CDK2 with cyclin A	enzyme activity	inhibitor	–	0.1 µM	inhibition	7%
O=c1[nH]c2ccccc2n1C1CCN(Cc2ccc(-c3[nH]c4cc5ncnc5cc4nc3-c3ccccc3)cc2)CC1	CDK2 with cyclin E	cell-free assay	–	–	0.5 µM	remaining signal	95.6%
Cn1cncc1[C@@](O)(COc1ccc(C#N)cc1-c1ccc(OC(F)(F)F)cc1)c1ccc(C#N)cc1	CDK2	cell-free assay	–	competition with immobilised ligand	1 µM	remaining binding	89%
Cc1ncc(C)n2nc(/C=C/c3nc(N4CCCC4)cc(N4CCOCC4)n3)nc12	CDK2 with cyclin A	enzyme activity	inhibitor	–	10 µM	inhibition	-3%
CC(C)(C)c1cc(C=C(C#N)C#N)cc(Br)c1O	CDK2 with cyclin E	enzyme activity	inhibitor	–	0.5 µM	remaining activity	77.6%
C#Cc1n[nH]c2c(-c3cn([C@@H](C)c4ccccc4)c(=O)[nH]c3=O)cc(F)cc12	CDK2 with cyclin A	enzyme activity	inhibitor	–	0.1 µM	inhibition	6.3%
Nc1ncc(-c2nc(N3CCOCC3)nc(N3CCOCC3)n2)c(C(F)F)n1	CDK2	binding	–	competition with immobilised ligand	10 µM	remaining binding	100%
